The results in this text go back to ChEMBL document CHEMBL4184245, “Multiple-step, one-pot synthesis of 2-substituted-3-phosphono-1-thia-4-aza-2-cyclohexene-5-carboxylates and their corresponding ethyl esters” (Bioorg Med Chem Lett, 2018).

The source made the active and inactive calls. The rule behind the calls is not given here. Bounds are passed on as bounds.

The subject of series [1] is RG2. As to the kind of experiment: Induction of autophagy in rat RG2 cells assessed as increase in LC3-II level at 10 uM pre-incubated for 15 mins before bafilomycin-A1 addition and further incubated for 4 hrs by Western blotting method. The format is functional, cell-based. (In general: In western blotting, separated proteins are transferred to a membrane and probed.)

Series [2] relates to RG2. The series is described as follows: Induction of autophagy in rat RG2 cells assessed as increase in LC3-II level at 100 uM pre-incubated for 15 mins before bafilomycin-A1 addition and further incubated for 4 hrs by Western blotting method. The format is functional, cell-based.
A short description of series [3]: Efflux ratio in human Caco2 cells at 10 uM incubated for 2 hrs by LC-MS/MS method. The format is ADME, cell-based. As to conditions: Caco-2. On the technique in general: Caco-2 monolayers are a common model of the intestinal barrier.
Series [4] is described as follows: Apparent permeability of the compound across basolateral to apical side in human Caco2 cells at 10 uM incubated for 2 hrs by LC-MS/MS method. It is filed as ADME, cell-based. As to conditions: Caco-2. The method in brief:
(§1)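 Permeability was measured across Caco-2 epithelial monolayers.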

Series [5] is described as follows: Apparent permeability of the compound across apical side to basolateral side in human Caco2 cells at 10 uM incubated for 2 hrs by LC-MS/MS method. To be noted: Caco-2. The format is ADME, cell-based. In outline: as §1
Series [6] deals with RG2. The series is described as follows: Induction of autophagy in rat RG2 cells assessed as optimum compound level causing increase in LC3-II level pre-incubated for 15 mins before bafilomycin-A1 addition and further incubated for 4 hrs by Western blotting method. It is filed as functional. In outline:
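Cells were tested at 1, 10 and 100 μM. The optimum concentration for autophagy stimulation was estimated from these few levels in preliminary single-series experiments.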

Regarding `CC(C)C1=C(P(=O)(O)O)N[C@H](C(=O)O)CS1`, in series [1], the outcome was Active. Further, the result in series [2] was inactive.

For the compound `CCCCC1=C(P(=O)(O)O)N[C@H](C(=O)O)CS1`, in series [3], the efflux ratio at 2 h, 10 µM turned out to be 0.33. Besides, in series [4], the Papp B→A at 2 h, 10 µM was 0.35 ×10⁻⁶ cm/s. Also, in series [5], the Papp A→B at 2 h, 10 µM was determined as 1.1 ×10⁻⁶ cm/s.

As to `CCCCCCC1=C(P(=O)(O)O)N[C@H](C(=O)O)CS1`, the Papp B→A at 2 h, 10 µM in series [4] was less than 0.01 ×10⁻⁶ cm/s. Also, the apical-to-basolateral permeability (Papp A→B) at 2 h, 10 µM in series [5] is less than 0.01 ×10⁻⁶ cm/s.

On to `CCCCC1=C(P(=O)(O)O)N[C@H](C(=O)OCC)CS1`, for which, in series [4], the Papp B→A at 2 h, 10 µM was less than 0.01 ×10⁻⁶ cm/s. Further, in series [5], the Papp A→B at 2 h, 10 µM is less than 0.01 ×10⁻⁶ cm/s.

Turning to `CCCCCCC1=C(P(=O)(O)O)N[C@H](C(=O)OCC)CS1`, in series [4], the Papp B→A at 2 h, 10 µM was less than 0.01 ×10⁻⁶ cm/s. Further, the Papp A→B at 2 h, 10 µM in series [5] was less than 0.01 ×10⁻⁶ cm/s. Further, the Activity in series [6] is 1 to 10 µM.

On to `CCOC(=O)[C@@H]1CSC(CC)=C(C(=O)O)N1`, for which, in series [6], the Activity is greater than 10 µM.

For the compound `O=C(O)C1=CSC[C@@H](C(=O)O)N1`, the outcome in series [1] and in series [2] was Active.

With `CCOC(=O)[C@@H]1CSC=C(C(=O)O)N1`, the Papp B→A at 2 h, 10 µM in series [4] was less than 0.01 ×10⁻⁶ cm/s. Besides, in series [5], the Papp A→B at 2 h, 10 µM was less than 0.01 ×10⁻⁶ cm/s.

One may read the efflux ratio as a quotient of directional permeabilities that is used to spot active efflux. The Papp B→A is the apparent permeability from the basolateral to the apical side of a cell layer. Broadly, the Papp A→B is the apparent permeability from the apical to the basolateral side of a cell layer.
